The campaign covered roughly 2,500 compounds. About 460 (18%) were called active.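 Rule for the calls: active = mean activation above a cutoff of low control average plus 3 SD from the earlier screen (cut at about 12% in these data); inactive = the rest.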 A selection follows.
Experiment: IANBD-channel fluorescence artefacts in buffer – biochemical, artefact control for cardiac RTF calcium sensitizer project, confirmation (AID 504382)
Conditions: IANBD fluorescence interference counterscreen, EC20 Ca2+, at 7.2 µM, stronger effect = higher value, scaled: EC20 calcium 0, EC100 calcium 100
Outline: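 timing = compound incubation 15 min at 25 °C before fluorescence reading | technique = fluorescence at 480 nm excitation, 540 nm emission | evaluation = interference relative to controls | replication = triplicate wells per compound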

SMILES	fluorescence artifact activation
COCCCN(C(=O)c1cccnc1SC)c1c(N)n(Cc2ccccc2)c(=O)[nH]c1=O	15.1% (active)
CSc1nc(C)nc(N/C=C(\C#N)S(=O)(=O)c2ccccc2Cl)n1	0.27% (inactive)
CCOc1ccc(NC(=O)C2CCN(S(=O)(=O)c3cccnc3)CC2)cc1	-0.04% (inactive)
Cc1ccc(NC(=O)COC(=O)/C=C/c2c(C)nn(-c3ccc(F)cc3)c2Cl)cc1F	0.01% (inactive)
COc1ccc(C2(CNC(C)=O)CCCC2)cc1OC	0.1% (inactive)
CCC(CC)C(=O)c1c[nH]c(C(=O)N2CCN(c3ccccc3F)CC2)c1	17% (active)
C=COc1ccc(N2C(=O)c3ccccc3OC2C)cc1 (centres undefined)	2.14% (inactive)
CCN1/C(=C\c2ccc3ccccc3[n+]2CC)Sc2cc(C)ccc21	20.2% (active)
COC(=O)C1=COC(C)C2CN3CCc4c([nH]c5ccccc45)C3CC12 (centres undefined)	1.05% (inactive)
O=C(O)c1ccccc1-c1ccc(/C=C2\SC(=O)N(c3ccccc3)C2=O)o1	0.06% (inactive)
COc1ccccc1NCC(=O)NC(=O)NC1CCCCC1	0.02% (inactive)
NC(=O)NC(=O)COC(=O)c1cccc(NS(=O)(=O)/C=C/c2ccccc2)c1	6.11% (inactive)
O=C1N(c2cccc(Cl)c2)C(c2ccccc2)N2CCCN12 (centres undefined)	-0.04% (inactive)
N#C/C(=C\c1coc2ccc(O)cc2c1=O)C(=O)Nc1nc2ccccc2s1	1.92% (inactive)
CCN(CC)c1ccc(/C=C2\C(=N)N3N=C(CC(=O)N4CCOCC4)SC3=NC2=O)cc1	0.25% (inactive)
NC(=O)c1c(NC(=O)c2ccccc2)sc2c1CCN(Cc1ccccc1)C2	37.1% (active)
C=CCOc1ccc(/C=C2\SC(=Nc3cccnc3)NC2=O)cc1	0.04% (inactive)
CC1CC1c1ccc(/C=C(\C#N)C(=O)Nc2cccc(Cl)c2Cl)o1 (centres undefined)	4% (inactive)
CSc1nc2ccccc2n1CC(=O)Nc1c(C)cccc1C	2.26% (inactive)
Cc1ccc(C(=O)NCC(=O)OCC(=O)c2ccc(Cl)s2)cc1	77.8% (active)

SMILES	fluorescence artifact activation
Cn1cc(/C=C/c2cc[n+](C)cc2)c2cc(Cl)ccc21	0.1% (inactive)
CC(C)CN1CCC(C(=O)N2CCN(c3ccccc3F)CC2)CC1	-0.02% (inactive)
COc1ccc(NC(=O)Nc2cccnc2)c(OC)c1	0.16% (inactive)
COc1ccc(N2C(=O)C3C(C2=O)C(C(=O)c2ccc(Cl)cc2)N2CCCC32)cc1 (centres undefined)	2.56% (inactive)
CC1(C)c2[nH]c3ccccc3c2C[C@H]2C(=O)N(Cc3ccc(F)cc3)C(=O)N21	0% (inactive)
COc1cccc(S(=O)(=O)Nc2cccc(C(=O)N3CCCCCC3)c2)c1	0.03% (inactive)
COc1ccc(/C=N/NC(=O)C(Cc2c[nH]c3ccccc23)NC(=O)OCC(C)C)cc1[N+](=O)[O-] (centres undefined)	0.1% (inactive)
O=C(O)CCC(=O)Nc1cc(C(F)(F)F)cc(C(F)(F)F)c1	3.32% (inactive)
O=C(CN1C(=O)NC2(CCCCC2)C1=O)Nc1ccccc1Cl	0.05% (inactive)
Cc1n[nH]c(C)c1N1C(=O)c2cccc3c(N4CCCCCC4)ccc(c23)C1=O	0.08% (inactive)
CCCCC1OC23CCCCC2C(C#N)(C#N)C1(C#N)C(=N)O3 (centres undefined)	3.08% (inactive)
CC(=O)N1CCN(S(=O)(=O)c2cccc(C(=O)NNC(=O)c3ccc(Br)cc3)c2)CC1	0.4% (inactive)
Nc1cccc2c1C(=O)N(c1ccccc1)C2=O	1.26% (inactive)
COc1cc2cc(CN(Cc3cccnc3)C(=O)NCc3ccccc3)c(=O)[nH]c2cc1OC	116% (active)
CC(=O)C1=C(O)CCCC1=NCc1nc2ccccc2[nH]1	0.23% (inactive)
Cc1cccc(OCc2nn[nH]n2)c1C	1.02% (inactive)
CC(=O)N(C(C)=O)N1C(=O)c2cccc3c(N4CCOCC4)ccc(c23)C1=O	0.01% (inactive)
Cc1ccc(/C=C2/SC(=O)NC2=S)o1	6.76% (inactive)
Cc1c(O)c(=O)c2ccccc2n1C	2.22% (inactive)
O=C(CCSc1nnc(-c2ccco2)o1)Nc1ccccc1	24.7% (active)

SMILES	fluorescence artifact activation
O=S(=O)(c1ccc(F)cc1)N1CN(Cc2ccco2)c2nc3ccccc3nc21	8.07% (inactive)
CC1(C)C([N+](=O)[O-])C(c2ccc(F)cc2)NC(c2ccc(F)cc2)C1[N+](=O)[O-] (centres undefined)	-0.04% (inactive)
CC(OC(=O)/C(C#N)=C/c1ccc(N(C)C)cc1)C(=O)N(C)c1ccccc1 (centres undefined)	0.19% (inactive)
FC(F)(F)c1ccc(-c2nc(=S)[nH][nH]2)cc1	-0.01% (inactive)
CC(C)NC(=O)/C(C#N)=C\c1ccc(N(C)C)o1	48.4% (active)
O=C1c2cccc3c(N4CCCCC4)ccc(c23)C(=O)N1CCO	42.3% (active)
COc1ccc(C2OC34CCCCC3C(C#N)(C#N)C2(C#N)C(=N)O4)cc1 (centres undefined)	0.16% (inactive)
CCOCCc1nnc(NC(=O)COC)s1	0.06% (inactive)
O=C(NCCCN1CCOCC1)C(=O)NCc1ccco1	0.11% (inactive)
CCNC(=S)N/N=C/c1sc(N2CCCCC2)nc1-c1cccs1	0.09% (inactive)
O=C(Oc1ccc2ccc(=O)oc2c1)c1cccs1	0.02% (inactive)
COc1cc(/C=C2\SC(=O)NC2=O)ccc1Oc1ccc([N+](=O)[O-])cn1	25% (active)
O=C(CSc1nc2ccccc2s1)c1cc2ccccc2o1	6.22% (inactive)
CC[n+]1c(/C=C/N(C)c2ccccc2)oc2ccc(F)cc21	0.51% (inactive)
CC1=NN(c2ccc(C)c(C)c2)C(=O)/C1=C/c1ccc2c(c1)n(C)c(=O)n2C	16.1% (active)
CC(/C=N/Nc1ccc2nncn2n1)=C\c1ccccc1	12.9% (active)
Cn1c(O)c(/C=N/NC(=O)c2cc3ccccc3cc2O)c2ccccc21	70% (active)
COc1ccc2nc(C)c3cc(C)oc3c2c1	8.29% (inactive)
COc1[nH]c(/N=C/c2ccccc2)c(C#N)c1C#N	0.1% (inactive)
